Assay results: ChEMBL document CHEMBL1123980, “Serotonergic properties of spiroxatrine enantiomers” (J Med Chem, 1988)

Columns and labels:
[1] = molecular target: D(2) dopamine receptor (Rattus norvegicus, UniProt P61169); experiment: Binding affinity against Dopamine receptor D2 of rat was determined using 2 nM of [3H]sulpiride in binding assay
Method in brief: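 Striatal membranes from male Sprague-Dawley rats in Tris buffer with 108 mM NaCl, 4.7 mM KCl, 1.3 mM CaCl2, pH 7.4, 4 mg wet tissue/mL. Final [3H]sulpiride 2 nM; incubated 20 min at 37 °C, then vacuum filtration. Specific binding defined with 1 µM spiperone. IC50 read graphically and converted to apparent Ki (Cheng-Prusoff).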

[2] = molecular target: Serotonin 2 (5-HT2) receptor (Rattus norvegicus, UniProt P30994+P08909+P14842); experiment: Binding affinity towards serotonin 5-hydroxytryptamine 2 receptor of rat determined using 0.5 nM of [3H]ketanserin in binding assay; assay type: protein assay
Method in brief: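 0.5 nM [3H]ketanserin in the same buffer, no CaCl2 or pargyline; 15 min at 37 °C; filtration and scintillation counting. Nonspecific binding with 10 µM methysergide. IC50 read graphically and converted to apparent Ki (Cheng-Prusoff).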

[3] = molecular target: 5-hydroxytryptamine receptor 1B (Rattus norvegicus, UniProt P28564); experiment: Binding affinity towards 5-hydroxytryptamine 1B receptor in rat was determined using 50 uL of [125I]ICYP in binding assay
Chain of 5-hydroxytryptamine receptor 1B (P28564 whole entry): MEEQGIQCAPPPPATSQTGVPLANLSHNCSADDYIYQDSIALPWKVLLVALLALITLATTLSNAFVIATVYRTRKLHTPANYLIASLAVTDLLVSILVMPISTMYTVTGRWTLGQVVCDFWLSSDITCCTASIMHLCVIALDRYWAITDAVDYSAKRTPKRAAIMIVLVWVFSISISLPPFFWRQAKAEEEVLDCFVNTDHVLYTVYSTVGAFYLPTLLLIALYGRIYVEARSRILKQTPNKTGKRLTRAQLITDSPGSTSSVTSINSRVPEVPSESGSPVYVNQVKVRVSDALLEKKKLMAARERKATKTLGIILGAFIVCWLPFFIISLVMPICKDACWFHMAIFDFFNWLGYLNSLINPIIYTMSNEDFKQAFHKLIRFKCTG
Method in brief: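 [125I]ICYP at 150 pM final, in Tris/CaCl2/pargyline medium with 60 µM (-)-isoproterenol to block β-adrenergic sites. 15 min at 37 °C; ice-cold phosphate dilution, GF/B filtration, gamma counting. Nonspecific binding with 10 µM 5-HT.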

[4] = molecular target: T1, 5-hydroxytryptamine receptor 1A (Rattus norvegicus, UniProt P19327); experiment: Binding affinity against 5-hydroxytryptamine 1A receptor of rat was determined using [3H]8-OH-DPAT in binding assay
T1 sequence (P19327 whole entry): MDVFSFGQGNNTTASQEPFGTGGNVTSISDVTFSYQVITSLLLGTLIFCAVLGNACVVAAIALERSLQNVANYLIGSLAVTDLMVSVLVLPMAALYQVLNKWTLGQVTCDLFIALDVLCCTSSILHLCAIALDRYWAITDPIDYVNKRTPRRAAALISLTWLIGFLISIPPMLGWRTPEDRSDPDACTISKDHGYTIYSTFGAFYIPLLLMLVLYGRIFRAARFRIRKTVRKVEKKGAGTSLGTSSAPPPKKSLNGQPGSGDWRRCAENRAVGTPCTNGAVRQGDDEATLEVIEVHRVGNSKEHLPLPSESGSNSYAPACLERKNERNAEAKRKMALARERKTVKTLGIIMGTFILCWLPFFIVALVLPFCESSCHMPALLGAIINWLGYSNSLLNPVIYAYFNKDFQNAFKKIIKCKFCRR
Method in brief: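 Rat (male Sprague-Dawley) cerebral cortex membranes, washed 4 times with a 10 min 37 °C preincubation, 10 mg wet tissue/mL. 1 nM [3H]-8-OH-DPAT in 50 mM Tris, 3 mM CaCl2, pargyline, pH 7.4; 15 min, 37 °C; filtration on PEI-treated GF/B filters, scintillation counting. Nonspecific binding with 10 µM 5-HT. IC50 read graphically and converted to apparent Ki (Cheng-Prusoff).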

[5] = molecular target: T2, Adrenergic receptor alpha-1 (Rattus norvegicus, UniProt P15823+P23944+P43140); experiment: Binding affinity against alpha-1 adrenergic receptor of rat was determined using 0.5 nM of [3H]WB-4101 in binding assay; assay type: protein assay
T2 sequence (P15823 whole entry): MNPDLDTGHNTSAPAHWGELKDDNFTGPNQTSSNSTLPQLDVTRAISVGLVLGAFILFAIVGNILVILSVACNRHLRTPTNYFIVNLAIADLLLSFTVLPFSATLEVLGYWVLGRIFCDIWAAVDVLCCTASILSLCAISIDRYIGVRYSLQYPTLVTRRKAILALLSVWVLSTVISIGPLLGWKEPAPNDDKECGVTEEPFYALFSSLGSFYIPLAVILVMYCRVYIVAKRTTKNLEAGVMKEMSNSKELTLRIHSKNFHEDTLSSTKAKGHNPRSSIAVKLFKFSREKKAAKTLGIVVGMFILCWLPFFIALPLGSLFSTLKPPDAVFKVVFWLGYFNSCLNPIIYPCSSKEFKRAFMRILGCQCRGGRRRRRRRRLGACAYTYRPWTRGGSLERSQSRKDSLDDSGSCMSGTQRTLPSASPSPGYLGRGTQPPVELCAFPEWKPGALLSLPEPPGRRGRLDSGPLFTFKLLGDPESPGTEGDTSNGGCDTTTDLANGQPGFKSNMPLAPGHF
T2 sequence (P23944 whole entry): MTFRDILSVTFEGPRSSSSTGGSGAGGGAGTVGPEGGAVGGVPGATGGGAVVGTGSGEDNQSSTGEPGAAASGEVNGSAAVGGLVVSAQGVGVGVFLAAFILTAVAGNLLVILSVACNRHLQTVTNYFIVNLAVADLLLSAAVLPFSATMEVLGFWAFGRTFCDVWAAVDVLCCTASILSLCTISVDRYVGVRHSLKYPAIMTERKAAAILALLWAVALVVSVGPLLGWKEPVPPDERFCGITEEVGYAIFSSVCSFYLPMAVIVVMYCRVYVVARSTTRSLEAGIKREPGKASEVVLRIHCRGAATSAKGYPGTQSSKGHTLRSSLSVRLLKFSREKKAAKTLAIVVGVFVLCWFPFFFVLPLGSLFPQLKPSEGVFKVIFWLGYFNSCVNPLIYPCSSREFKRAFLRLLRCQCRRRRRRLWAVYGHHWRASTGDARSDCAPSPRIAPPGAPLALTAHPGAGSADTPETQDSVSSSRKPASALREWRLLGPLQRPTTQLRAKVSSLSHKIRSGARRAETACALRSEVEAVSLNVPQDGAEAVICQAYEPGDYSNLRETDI
T2 sequence (P43140 whole entry): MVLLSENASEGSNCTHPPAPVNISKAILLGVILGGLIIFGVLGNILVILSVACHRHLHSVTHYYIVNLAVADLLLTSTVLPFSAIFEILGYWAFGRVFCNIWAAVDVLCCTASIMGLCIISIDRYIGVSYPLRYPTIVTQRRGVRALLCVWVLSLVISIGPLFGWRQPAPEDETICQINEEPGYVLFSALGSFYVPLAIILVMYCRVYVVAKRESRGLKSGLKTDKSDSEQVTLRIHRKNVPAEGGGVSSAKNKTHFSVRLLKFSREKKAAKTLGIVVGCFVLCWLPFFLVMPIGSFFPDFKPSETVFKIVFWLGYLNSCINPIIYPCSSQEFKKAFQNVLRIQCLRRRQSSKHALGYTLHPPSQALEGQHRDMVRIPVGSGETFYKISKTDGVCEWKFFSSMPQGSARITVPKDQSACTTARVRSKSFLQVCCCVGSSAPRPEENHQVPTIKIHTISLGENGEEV
Method in brief: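 Washed rat cerebral cortex membranes at 10 mg wet tissue/mL, under the 8-OH-DPAT assay conditions (Tris/CaCl2/pargyline, pH 7.4, 15 min, 37 °C, filtration). Final [3H]WB4101 0.5 nM, with 1 µM 5-HT added to mask 5-HT1A sites. Nonspecific binding with 1 µM prazosin. Apparent Ki from graphical IC50 via Cheng-Prusoff.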

Chain of D(2) dopamine receptor (P61169 whole entry): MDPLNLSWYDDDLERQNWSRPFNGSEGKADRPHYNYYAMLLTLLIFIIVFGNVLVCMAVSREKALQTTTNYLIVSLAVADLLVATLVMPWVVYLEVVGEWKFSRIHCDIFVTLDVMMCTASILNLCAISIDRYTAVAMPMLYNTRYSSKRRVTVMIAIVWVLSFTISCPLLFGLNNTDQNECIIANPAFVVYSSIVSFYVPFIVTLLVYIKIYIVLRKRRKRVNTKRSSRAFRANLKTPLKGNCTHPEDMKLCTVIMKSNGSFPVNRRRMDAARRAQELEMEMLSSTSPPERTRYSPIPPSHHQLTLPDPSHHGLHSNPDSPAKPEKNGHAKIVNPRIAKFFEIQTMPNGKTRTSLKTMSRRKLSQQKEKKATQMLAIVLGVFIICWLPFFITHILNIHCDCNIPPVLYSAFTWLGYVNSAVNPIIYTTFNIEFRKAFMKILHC

Row | Structure (SMILES) | Ki [1] | Ki [2] | Ki [3] | Ki [4] | Ki [5]
1 | O=C1NCN(c2ccccc2)C12CCN(CC1COc3ccccc3O1)CC2 (stereo in doubt; (+)) [SPIROXATRINE] | 1.45 nM | 858 nM | > 10000 nM | 21 nM | 1050 nM
2 | O=C1NCN(c2ccccc2)C12CCN(CC1COc3ccccc3O1)CC2 (stereo in doubt; (-)) [SPIROXATRINE] | 0.22 nM | 113 nM | > 10000 nM | 1.9 nM | 149 nM
